High-throughput results deposited in PubChem by several laboratories.
Hits are enriched below; roughly 2.5% of the tested compounds scored in any of these assays.
NadD block – NadD (S. aureus) enzyme inhibition; purified NadD enzyme, colorimetric absorbance read-out; inhibition, % at 20 µM; 360,000 compounds, 0.78% hits; AID 602399; in the data active = inhibition above about 26%
GRK2 aptamer HTS – inhibitors of human GRK2 displacing RNA aptamer | AID 488847 | bead flow cytometry, FAM-aptamer displacement from GRK2 | 330,000 compounds, 0.59% hits | inhibition of aptamer binding, % at 10 µM;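 active = inhibition of aptamer binding above 40%, roughly 3 SD of noise, on plates passing a quality check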;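 also: median bead fluorescence of bound FAM aptamer so fluorescent compounds give negative values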
ABHD5 PLIN5 PPI – ABHD5-PLIN5 protein interaction inhibition | Q00G26+Q8WTS1 | Split G. princeps luciferase complementation, luminescence, 4 h | inhibition, % at 4 µM | 360,000 compounds, 0.78% hits;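 active = inhibition above the mean inhibition across every tested compound plus 3 SD, cut at about 22% in these data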;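 also: 0% = DMSO only wells and the 100% control is not disclosed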
B2AR ag – agonists of human beta-2 adrenergic receptor inducing internalization. 340,000 compounds, 0.43% hits. response, % (concentration not given with the values). AID 504454. Am2.2-beta2AR cells, FAP receptor internalization, flow cytometry;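 active = response above a set limit, near 3 SD of response in nonfluorescent compounds, cut at about 42% in these data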
Target sequence (P07550 whole entry, looked up): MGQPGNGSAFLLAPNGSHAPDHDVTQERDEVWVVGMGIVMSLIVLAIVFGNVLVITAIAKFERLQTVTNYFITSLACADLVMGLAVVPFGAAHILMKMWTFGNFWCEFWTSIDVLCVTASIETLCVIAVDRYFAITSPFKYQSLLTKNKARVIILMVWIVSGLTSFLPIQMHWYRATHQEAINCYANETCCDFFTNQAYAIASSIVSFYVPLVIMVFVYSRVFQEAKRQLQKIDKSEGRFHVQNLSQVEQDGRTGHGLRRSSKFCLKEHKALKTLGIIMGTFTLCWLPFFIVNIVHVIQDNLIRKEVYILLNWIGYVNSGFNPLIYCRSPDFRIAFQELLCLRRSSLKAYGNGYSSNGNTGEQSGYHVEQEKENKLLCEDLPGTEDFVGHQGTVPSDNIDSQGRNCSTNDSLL
SENP1 FRET inh – blocks the human SENP1 SUMO protease catalytic domain; Q9P0U3; recombinant SENP1 catalytic domain, CyPet-SUMO1-YPet FRET cleavage; inhibition, % at 10 µM; 360,000 compounds, 0.21% hits;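 active = inhibition at least 30% at 10 µM, raw YFP signal under a set limit, fluorescence ratio 0.5 to 1.5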;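 also: 0% = enzyme with DMSO and 100% = no enzyme wells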
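Test system: hSENP1 catalytic domain, recombinant; Amount: 20 pM final SENP1 enzyme; Medium: Tris pH 8 buffer plus EDTA, NaCl, BME, BSA, NP40, catalase; Schedule: 50 min enzyme reaction, room temperature, light-protected; Technique: FRET fluorescence in CFP and YFP emission channels; Controls: no-enzyme wells low, DMSO-plus-enzyme wells high control.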
ABHD5 PLIN5 conf – ABHD5-PLIN5 interaction inhibition, confirmed; shares compounds with ABHD5 PLIN5 PPI; biochemical ABHD5-PLIN5 interaction, luminescence; inhibition, % at 4 µM; 2,200 compounds, 67% hits; AID 651612; in the data active = inhibition above about 23%;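 also: 0% = DMSO vehicle wells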
HNF4 split-luc – HNF4 split-luciferase signal hit, counter-screen | shares compounds with ABHD5 PLIN5 PPI | HNF4 dimerization, luminescence, biochemical | inhibition, % at 4 µM | 2,200 compounds, 77% hits | AID 651674;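 active = mean inhibition across replicate wells exceeding the computed hit threshold, cut at about 13% in these data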;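 also: light from luciferase halves that rejoin when HNF4 fusion proteins dimerize; 0% = DMSO only wells and the 100% control is not given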
Numbers without * were called inactive.

CN(C)CCCNC(=O)C[C@H]1C[C@H](C(=O)N2CCOCC2)[C@@]2(C)c3[nH]c4ccc(Cl)cc4c3CCN2C1=O was read as NadD block 0.6, GRK2 aptamer HTS 0.0, ABHD5 PLIN5 PPI 2.2, B2AR ag -2.1 and SENP1 FRET inh 1.8.
`CC(=O)N(CCC(c1ccccc1)c1ccco1)Cc1cccs1` (stereo not drawn) gave NadD block -1.1, GRK2 aptamer HTS 0.0, ABHD5 PLIN5 PPI 12.0, B2AR ag -12.1 and SENP1 FRET inh -3.2.
For O=C(c1ccccc1)C(CN1CCCCC1)c1ccccc1 (stereo not drawn) the results were NadD block 0.5, ABHD5 PLIN5 PPI 29.0*, B2AR ag 28.7, SENP1 FRET inh 0.8, ABHD5 PLIN5 conf 21.0 and HNF4 split-luc 94.8*.
Screening O=C(CC1Sc2ccccc2NC1=O)NNc1cccc(Cl)c1Cl (stereo not drawn) returned NadD block -4.5, ABHD5 PLIN5 PPI -6.0, B2AR ag -1.1 and SENP1 FRET inh 1.9.
`CC(=O)Nc1ccc2c(c1)Cc1c(F)cccc1-2` gave NadD block -4.7, ABHD5 PLIN5 PPI 0.5, B2AR ag 6.5 and SENP1 FRET inh 0.2.
`O=C(/C=C1\C(=O)Nc2ccccc21)/C=C1\C(=O)Nc2ccccc21` gave NadD block 25.2, ABHD5 PLIN5 PPI 63.0*, B2AR ag 22.3, SENP1 FRET inh -16.6, ABHD5 PLIN5 conf 101.5* and HNF4 split-luc 105.2*.
Screening O=C1Nc2ccccc2/C1=C/c1ccccc1Cl returned NadD block -4.7, GRK2 aptamer HTS 4.0, ABHD5 PLIN5 PPI 26.9*, B2AR ag 10.3, SENP1 FRET inh 2.2, ABHD5 PLIN5 conf 40.2* and HNF4 split-luc 26.1*.
Screening O=C1C(=Cc2ccc(Cl)cc2)CCc2ccccc21 returned NadD block 0.4, ABHD5 PLIN5 PPI 10.0 and SENP1 FRET inh -0.8.
`CCNC(=O)C1(C)CCCN1C(=O)c1ccc(-c2ccccc2)cc1` (stereo not drawn) gave NadD block 0.2, ABHD5 PLIN5 PPI -4.0 and SENP1 FRET inh -1.0.
For Clc1cccc(-c2ccc(/C=N/n3cnnc3)o2)c1 the results were NadD block -6.1, GRK2 aptamer HTS 4.0, ABHD5 PLIN5 PPI 1.7, B2AR ag 2.1 and SENP1 FRET inh 2.4.
CCCNC(=O)c1nnsc1S(=O)c1ccc(Cl)cc1 (stereo not drawn) was read as NadD block 3.1, ABHD5 PLIN5 PPI 74.9*, B2AR ag 50.3*, SENP1 FRET inh -0.1, ABHD5 PLIN5 conf 96.3* and HNF4 split-luc 107.9*.
Screening Fc1ccc(C2CC(c3ccco3)=Nc3ccccc3S2)cc1 (stereo not drawn) returned NadD block 1.5, GRK2 aptamer HTS 1.0, ABHD5 PLIN5 PPI 46.0*, B2AR ag -15.0, SENP1 FRET inh -4.1, ABHD5 PLIN5 conf -0.1 and HNF4 split-luc 69.3*.
Screening O=[N+]([O-])c1cccnc1N1CCCCC1 returned NadD block 7.7, GRK2 aptamer HTS 3.0, ABHD5 PLIN5 PPI 0.5, B2AR ag 7.5 and SENP1 FRET inh 5.0.
C[C@H](NC(=O)c1ccco1)C(=O)NCc1cccs1 was read as NadD block 7.8, GRK2 aptamer HTS 0.0, ABHD5 PLIN5 PPI 5.4, B2AR ag 0.0 and SENP1 FRET inh -0.9.
`O=[N+]([O-])c1ccc(C2CC(c3ccccc3)=Nc3ccccc3S2)cc1` (stereo not drawn) gave NadD block 4.6, GRK2 aptamer HTS 2.0, ABHD5 PLIN5 PPI 79.1*, B2AR ag -8.6, SENP1 FRET inh 3.2, ABHD5 PLIN5 conf 25.9* and HNF4 split-luc 88.5*.
For CC(C)C[C@H](N)c1nnc(S(=O)(=O)Cc2cccc(F)c2)o1 the results were NadD block 1.7, GRK2 aptamer HTS 0.0, ABHD5 PLIN5 PPI 38.0*, B2AR ag 0.6, SENP1 FRET inh 2.0, ABHD5 PLIN5 conf 42.3* and HNF4 split-luc 75.9*.
Screening CCOc1cc(/C=C2\COc3ccccc3C2=O)cc(Br)c1OCC(=O)N(C)C returned NadD block 2.8, GRK2 aptamer HTS 9.0, ABHD5 PLIN5 PPI 77.2*, B2AR ag 55.0*, SENP1 FRET inh 2.7, ABHD5 PLIN5 conf 86.2* and HNF4 split-luc 93.9*.
